Target: T1, C-X-C chemokine receptor type 4 (Homo sapiens, UniProt P61073)
T1 sequence (P61073 whole entry): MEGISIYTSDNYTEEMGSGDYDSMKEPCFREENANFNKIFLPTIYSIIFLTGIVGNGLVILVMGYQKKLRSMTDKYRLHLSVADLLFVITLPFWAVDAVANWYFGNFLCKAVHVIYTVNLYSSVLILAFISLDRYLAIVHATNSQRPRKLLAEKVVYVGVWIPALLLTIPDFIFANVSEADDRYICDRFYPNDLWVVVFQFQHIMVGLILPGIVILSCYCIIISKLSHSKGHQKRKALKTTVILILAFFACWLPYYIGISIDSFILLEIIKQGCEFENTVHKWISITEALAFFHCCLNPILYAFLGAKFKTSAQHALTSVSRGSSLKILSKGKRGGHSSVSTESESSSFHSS
Assay: Competitive inhibition of [125I]-CXCL12 binding to CXCR4 in human Jurkat cells at 1 uM in absence of ZnCl2 after 2 hrs by gamma counting analysis relative to control
Assay type: cell-based
Settings: not given
In the case of `c1ccc(CN(Cc2ccc3c(c2)-c2cc(CN4CCCNCCNCCCNCC4)ccc2OCCO3)Cc2ccccn2)nc1`, the inhibition is reported as 48.7%. With `c1ccc(CN(Cc2ccnc(-c3cccc(CN4CCCNCCNCCCNCC4)c3)c2)Cc2ccccn2)nc1` the inhibition was 63%. `c1ccc(CN(Cc2ccc(-c3ccc(CN4CCCNCCNCCCNCC4)cn3)nc2)Cc2ccccn2)nc1` gave an inhibition of 68.6%. In the case of `c1ccc(CN(Cc2ccc(-c3ccccc3CN3CCCNCCNCCCNCC3)cc2)Cc2ccccn2)nc1`, the inhibition is reported as 54.9%. With `c1ccc(CN(Cc2ccc(CN3CCCNCCNCCCNCC3)cc2)Cc2ccccn2)nc1` the inhibition was 110%.

Test system: not listed separately
Assay: Cytotoxicity against human MT4 cells in absence of ZnCl2
Assay type: cell-based
Settings: not given
For `c1ccc(CN(Cc2ccc3c(c2)-c2cc(CN4CCCNCCNCCCNCC4)ccc2OCCO3)Cc2ccccn2)nc1`, the CC50 was > 10 µM. In the case of `c1ccc(CN(Cc2ccnc(-c3cccc(CN4CCCNCCNCCCNCC4)c3)c2)Cc2ccccn2)nc1`, the CC50 is reported as > 10 µM. With `c1ccc(CN(Cc2ccc(-c3ccc(CN4CCCNCCNCCCNCC4)cn3)nc2)Cc2ccccn2)nc1` the CC50 was > 10 µM. With `c1ccc(CN(Cc2ccc(-c3ccccc3CN3CCCNCCNCCCNCC3)cc2)Cc2ccccn2)nc1` the CC50 was > 10 µM. With `c1ccc(CN(Cc2ccc(CN3CCCNCCNCCCNCC3)cc2)Cc2ccccn2)nc1` the CC50 was > 10 µM.

Target: T1, C-X-C chemokine receptor type 4
Assay: Competitive inhibition of [125I]-CXCL12 binding to CXCR4 in human Jurkat cells at 1 uM in presence of ZnCl2 after 2 hrs by gamma counting analysis relative to control
Assay type: cell-based
Settings: not given
Work on `c1ccc(CN(Cc2ccc3c(c2)-c2cc(CN4CCCNCCNCCCNCC4)ccc2OCCO3)Cc2ccccn2)nc1` yielded an inhibition of 119%. Compound `c1ccc(CN(Cc2ccnc(-c3cccc(CN4CCCNCCNCCCNCC4)c3)c2)Cc2ccccn2)nc1` has an inhibition of 84.7%. `c1ccc(CN(Cc2ccc(-c3ccc(CN4CCCNCCNCCCNCC4)cn3)nc2)Cc2ccccn2)nc1` showed an inhibition of 98.7%. Compound `c1ccc(CN(Cc2ccc(-c3ccccc3CN3CCCNCCNCCCNCC3)cc2)Cc2ccccn2)nc1` has an inhibition of 91.6%. Compound `c1ccc(CN(Cc2ccc(CN3CCCNCCNCCCNCC3)cc2)Cc2ccccn2)nc1` has an inhibition of 82.5%.

Target: T1, C-X-C chemokine receptor type 4
Assay: Competitive inhibition of TAMRAAc-TZ14011 binding to CXCR4 (unknown origin) expressed in CHO cells at 1 uM in absence of ZnCl2 by NanoBRET assay relative to control
Assay type: cell-based
Settings: not given
Outline: (§1)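 Single-point competition in CHO cells stably expressing N-terminally Nluc-tagged CXCR4 (5 x 10^4 cells, seeded 24 h earlier at 37 °C, 5% CO2, medium then replaced with OptiMEM). Cells were incubated with 10 nM TAMRA-Ac-TZ14011 plus 1 µM compound, without or with 10 µM ZnCl2 (10 eq), for 1 h at 25 °C. Furimazine was added and BRET read as acceptor (>610 nm) over donor (460 nm). Inhibition is relative to no compound and to excess Ac-TZ14011; mean ± SEM, n = 3.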
For `c1ccc(CN(Cc2ccc3c(c2)-c2cc(CN4CCCNCCNCCCNCC4)ccc2OCCO3)Cc2ccccn2)nc1`, the inhibition was 47.8%. With `c1ccc(CN(Cc2ccnc(-c3cccc(CN4CCCNCCNCCCNCC4)c3)c2)Cc2ccccn2)nc1` the inhibition was 47.6%. Work on `c1ccc(CN(Cc2ccc(-c3ccc(CN4CCCNCCNCCCNCC4)cn3)nc2)Cc2ccccn2)nc1` yielded an inhibition of 75.3%. `c1ccc(CN(Cc2ccc(-c3ccccc3CN3CCCNCCNCCCNCC3)cc2)Cc2ccccn2)nc1` showed an inhibition of 52.6%. For `c1ccc(CN(Cc2ccc(CN3CCCNCCNCCCNCC3)cc2)Cc2ccccn2)nc1`, the inhibition was 101%.

Test system: Human immunodeficiency virus 1
Assay: Antiviral activity against R5 tropic HIV-1 NL(AD8) infected in human MT4 cells assessed as protection against virus-induced cytopathic effect at 10 uM in absence of ZnCl2 after 5 days by MTT assay
Assay type: functional
Settings: Human immunodeficiency virus 1, NL(AD8), MT4, 120 h
With `c1ccc(CN(Cc2ccc3c(c2)-c2cc(CN4CCCNCCNCCCNCC4)ccc2OCCO3)Cc2ccccn2)nc1` the inhibition at 10 µM was < 30%. With `c1ccc(CN(Cc2ccnc(-c3cccc(CN4CCCNCCNCCCNCC4)c3)c2)Cc2ccccn2)nc1` the inhibition at 10 µM was < 30%. With `c1ccc(CN(Cc2ccc(-c3ccc(CN4CCCNCCNCCCNCC4)cn3)nc2)Cc2ccccn2)nc1` the inhibition at 10 µM was < 30%. For `c1ccc(CN(Cc2ccc(-c3ccccc3CN3CCCNCCNCCCNCC3)cc2)Cc2ccccn2)nc1`, the inhibition at 10 µM was < 30%.

Target: T1, C-X-C chemokine receptor type 4
Assay: Competitive inhibition of TAMRAAc-TZ14011 binding to CXCR4 (unknown origin) expressed in CHO cells in presence of ZnCl2 by NanoBRET assay relative to control
Assay type: cell-based
Settings: not given
Outline: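 Cells were incubated with 10 nM TAMRA-Ac-TZ14011 and compound plus ZnCl2 (10 eq). Furimazine was added and BRET ratio taken as >610 nm over 460 nm emission. Inhibition is scaled between no compound and excess Ac-TZ14011.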
In the case of `c1ccc(CN(Cc2ccnc(-c3cccc(CN4CCCNCCNCCCNCC4)c3)c2)Cc2ccccn2)nc1`, the IC50 is reported as 0.0035 µM. Work on `c1ccc(CN(Cc2ccc(-c3ccccc3CN3CCCNCCNCCCNCC3)cc2)Cc2ccccn2)nc1` yielded an IC50 of 0.0057 µM. `c1ccc(CN(Cc2ccc(CN3CCCNCCNCCCNCC3)cc2)Cc2ccccn2)nc1` gave an IC50 of 0.032 µM.

Target: T1, C-X-C chemokine receptor type 4
Assay: Competitive inhibition of TAMRAAc-TZ14011 binding to CXCR4 (unknown origin) expressed in CHO cells at 1 uM in presence of ZnCl2 by NanoBRET assay relative to control
Assay type: cell-based
Settings: not given
Outline: as §1
Work on `c1ccc(CN(Cc2ccc3c(c2)-c2cc(CN4CCCNCCNCCCNCC4)ccc2OCCO3)Cc2ccccn2)nc1` yielded an inhibition of 89%. Compound `c1ccc(CN(Cc2ccnc(-c3cccc(CN4CCCNCCNCCCNCC4)c3)c2)Cc2ccccn2)nc1` has an inhibition of 93.4%. `c1ccc(CN(Cc2ccc(-c3ccc(CN4CCCNCCNCCCNCC4)cn3)nc2)Cc2ccccn2)nc1` gave an inhibition of 94.4%. In the case of `c1ccc(CN(Cc2ccc(-c3ccccc3CN3CCCNCCNCCCNCC3)cc2)Cc2ccccn2)nc1`, the inhibition is reported as 83.1%. In the case of `c1ccc(CN(Cc2ccc(CN3CCCNCCNCCCNCC3)cc2)Cc2ccccn2)nc1`, the inhibition is reported as 83.7%.

Test system: not listed separately
Assay: Cytotoxicity against human MT4 cells in presence of ZnCl2
Assay type: cell-based
Settings: not given
Outline: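 MT-4 viability with compound plus ZnCl2 (10 eq). CC50 is the concentration giving 50% reduction in viable cells; mean of at least three independent experiments.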
With `c1ccc(CN(Cc2ccc(CN3CCCNCCNCCCNCC3)cc2)Cc2ccccn2)nc1` the CC50 was > 10 µM.

Test system: Human immunodeficiency virus 1
Assay: Antiviral activity against X4 tropic HIV-1 NL4-3 infected in human MT4 cells assessed as protection against virus-induced cytopathic effect in absence of ZnCl2 after 5 days by MTT assay
Assay type: functional, organism-based
Settings: Human immunodeficiency virus 1, NL4-3, MT4, 120 h
Outline: (§2)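 Protection of MT-4 cells from X4 HIV-1 NL4-3 cytopathicity. Infected cells (MOI 0.001, 2.0 × 10^4 cells/well) received graded compound concentrations, without or with ZnCl2 (10 eq), for 5 days at 37 °C. Viable cells were counted by MTT. EC50 is the concentration giving 50% protection; mean of at least three independent experiments.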
Compound `c1ccc(CN(Cc2ccc3c(c2)-c2cc(CN4CCCNCCNCCCNCC4)ccc2OCCO3)Cc2ccccn2)nc1` has an EC50 of 1.9 µM. `c1ccc(CN(Cc2ccnc(-c3cccc(CN4CCCNCCNCCCNCC4)c3)c2)Cc2ccccn2)nc1` showed an EC50 of 0.17 µM. For `c1ccc(CN(Cc2ccc(-c3ccc(CN4CCCNCCNCCCNCC4)cn3)nc2)Cc2ccccn2)nc1`, the EC50 was 0.68 µM. In the case of `c1ccc(CN(Cc2ccc(-c3ccccc3CN3CCCNCCNCCCNCC3)cc2)Cc2ccccn2)nc1`, the EC50 is reported as 0.04 µM. `c1ccc(CN(Cc2ccc(CN3CCCNCCNCCCNCC3)cc2)Cc2ccccn2)nc1` gave an EC50 of 0.0065 µM.

Test system: Human immunodeficiency virus 1
Assay: Antiviral activity against X4 tropic HIV-1 NL4-3 infected in human MT4 cells assessed as protection against virus-induced cytopathic effect in presence of ZnCl2 after 5 days by MTT assay
Assay type: functional, organism-based
Settings: Human immunodeficiency virus 1, NL4-3, MT4, 120 h
Outline: as §2
`c1ccc(CN(Cc2ccc3c(c2)-c2cc(CN4CCCNCCNCCCNCC4)ccc2OCCO3)Cc2ccccn2)nc1` showed an EC50 of 0.97 µM. For `c1ccc(CN(Cc2ccnc(-c3cccc(CN4CCCNCCNCCCNCC4)c3)c2)Cc2ccccn2)nc1`, the EC50 was 0.028 µM. Compound `c1ccc(CN(Cc2ccc(-c3ccc(CN4CCCNCCNCCCNCC4)cn3)nc2)Cc2ccccn2)nc1` has an EC50 of 0.9 µM. Work on `c1ccc(CN(Cc2ccc(-c3ccccc3CN3CCCNCCNCCCNCC3)cc2)Cc2ccccn2)nc1` yielded an EC50 of 0.021 µM. `c1ccc(CN(Cc2ccc(CN3CCCNCCNCCCNCC3)cc2)Cc2ccccn2)nc1` showed an EC50 of 0.0027 µM.

Test system: Human immunodeficiency virus 1
Assay: Antiviral activity against R5 tropic HIV-1 NL(AD8) infected in human MT4 cells assessed as protection against virus-induced cytopathic effect at 10 uM in presence of ZnCl2 after 5 days by MTT assay
Assay type: functional
Settings: Human immunodeficiency virus 1, NL(AD8), MT4, 120 h
In the case of `c1ccc(CN(Cc2ccc3c(c2)-c2cc(CN4CCCNCCNCCCNCC4)ccc2OCCO3)Cc2ccccn2)nc1`, the inhibition at 10 µM is reported as < 30%. For `c1ccc(CN(Cc2ccnc(-c3cccc(CN4CCCNCCNCCCNCC4)c3)c2)Cc2ccccn2)nc1`, the inhibition at 10 µM was < 30%. With `c1ccc(CN(Cc2ccc(-c3ccc(CN4CCCNCCNCCCNCC4)cn3)nc2)Cc2ccccn2)nc1` the inhibition at 10 µM was < 30%. In the case of `c1ccc(CN(Cc2ccc(-c3ccccc3CN3CCCNCCNCCCNCC3)cc2)Cc2ccccn2)nc1`, the inhibition at 10 µM is reported as 58%.

— ChEMBL document CHEMBL4368937, “Design, synthesis and biological evaluation of low molecular weight CXCR4 ligands” (Bioorg Med Chem, 2019)
